In the library only some 2.1% were active in any assay of this set; here they are far more common.
GSIS activator: GLuc luminescence reporter in INS-1E cells, primary screen for activators of glucose-dependent secretion of insulin; INS-1E GLuc reporter insulin secretion, 2-3 h; activation, % at 16.6 µM; actives 0.61% (n = 370,000); AID 743287, 2014;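 active means lowest replicate activation of at least 40%, so every replicate reaches that level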
MLL AF4-AF9 inh: inhibitors of AF4 peptide binding to AF9, primary screen, biochemical, AlphaScreen, biotin-AF4 peptide, FLAG-AF9, single point; Protein AF-9 (Homo sapiens), P42568; inhibition, % at 10 µM; actives 0.47% (n = 350,000);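 active means every replicate reaching a set inhibition limit, whatever the replicate mean, cut at about 25% in these data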
Target sequence (P42568 whole entry, looked up): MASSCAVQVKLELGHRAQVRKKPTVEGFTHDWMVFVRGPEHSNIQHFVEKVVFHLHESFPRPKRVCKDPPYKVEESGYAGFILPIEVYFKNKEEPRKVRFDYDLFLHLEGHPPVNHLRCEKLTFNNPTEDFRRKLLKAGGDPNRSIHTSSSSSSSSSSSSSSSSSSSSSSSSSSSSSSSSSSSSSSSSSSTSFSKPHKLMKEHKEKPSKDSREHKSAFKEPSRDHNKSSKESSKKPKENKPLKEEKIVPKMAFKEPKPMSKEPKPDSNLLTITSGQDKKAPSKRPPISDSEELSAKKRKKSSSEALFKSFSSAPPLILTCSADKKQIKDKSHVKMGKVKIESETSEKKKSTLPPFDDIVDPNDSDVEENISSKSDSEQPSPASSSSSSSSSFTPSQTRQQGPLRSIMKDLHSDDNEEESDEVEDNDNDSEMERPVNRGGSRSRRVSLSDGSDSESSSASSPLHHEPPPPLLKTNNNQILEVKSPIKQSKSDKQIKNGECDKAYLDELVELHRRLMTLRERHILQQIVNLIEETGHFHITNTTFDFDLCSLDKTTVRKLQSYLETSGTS
Xi reactivation: activators of inactive X chromosome reactivation, primary screen, imaging, XiGFP fibroblasts, GFP high-content imaging, set 2 | actives 0.055% (n = 360,000) | activation, % at 7.58 µM | XiGFP mouse fibroblasts, % GFP-positive cells imaging, 3 d; cells co-treated with 5-aza-dC sensitizer; scaled so ellipticine positive control = 100%;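 active means mean normalized replicate activation at least 10% and every replicate at or above 10%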
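material = 68-5-11 XiGFP fibroblast line | medium = DMEM plus 5-aza-dC sensitizer | schedule = 3 days compound exposure | benchmarks = positive control ellipticine, 6 µM final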
PAX8 inh HTS: inhibitors of PAX8-driven TPO luciferase reporter, primary screen, RMG-I cells, single concentration; SteadyGlo, 24 h; inhibition, % at 12.6 µM; actives 1.2% (n = 360,000); AID 652154, 2013;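 active means mean replicate inhibition at least 60% with every replicate also reaching 60%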;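 further: luciferase light reporting Pax8 driven TPO promoter activity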
PGC1a acetyl inh: inhibitors of PGC1a acetylation signal, primary screen, cell-based, U2OS, AlphaScreen, inhibitor mode. actives 0.17% (n = 350,000). AID 651687, 2012. AlphaScreen anti-acetyl-lysine; with virally co-expressed GCN5 acetyltransferase. inhibition, % at 15.6 µM;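 active means every replicate shows inhibition of at least 40%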
EWS-Fli block: EWS/Fli-driven NR0B1 reporter inhibitors, primary screen, A673 cells, NR0B1 luciferase, luminescence, MLPCN library. viability-normalised. inhibition, % at 12.6 µM. actives 0.67% (n = 350,000). AID 651661, 2012;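 active means mean inhibition of at least 50% after viability correction, with every replicate also passing that limit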;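 further: firefly luciferase signal divided by Alamar Blue viability fluorescence both relative to DMSO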
Large screens that a line does not name were inactive.

CN1CCN(C(=O)CCCN2C(=O)/C(=C/c3cccc(Br)c3)SC2=S)CC1	MLL AF4-AF9 inh 27 (no result: PGC1a acetyl inh)
CCc1cc2cc3c(cc2nc1SCC(=O)Nc1nnc(C)s1)OCCO3	none (no result: Xi reactivation, PAX8 inh HTS)
O=C(c1ccco1)N1N=C(c2ccc(Br)cc2)CC1(O)C(F)(F)F (centres undefined)	PAX8 inh HTS 97
COc1ccc(C(O)c2nc(-c3ccc(OC)c(OC)c3)cs2)cc1 (centres undefined)	GSIS activator 66
O=c1cc(-c2ccccc2F)nc(-c2ccccc2F)o1	none (no result: PGC1a acetyl inh)
O=S(=O)(N[C@@H]1CC[C@@H](CCNS(=O)(=O)c2ccccc2Cl)O[C@H]1CO)c1ccccc1	PGC1a acetyl inh 62
C=CC(=O)N1C/C(=C/c2ccc(F)cc2)C(=O)/C(=C\c2ccc(F)cc2)C1	PAX8 inh HTS 99.7, PGC1a acetyl inh 82.7, EWS-Fli block 86.9
Cc1ccc(-c2cnc3c(Cl)c(C)nn3c2)cc1	EWS-Fli block 53
CNC[C@H]1Oc2ccc(NS(C)(=O)=O)cc2CC(=O)N([C@H](C)CO)C[C@@H]1C	none
Cc1ccc2nc(Cl)nc(-c3ccccc3)c2c1	GSIS activator 51
CCN1CCCC(NC(=O)c2scc3c2CCCC3)C1 (centres undefined)	MLL AF4-AF9 inh 47 (no result: GSIS activator)
CCCNC(=O)C[C@H]1CC[C@@H]2[C@H](COC[C@H](O)CN2Cc2cccc(F)c2)O1	none
C[C@H]1CN([C@@H](C)CO)C(=O)c2cc(-c3ccncc3)cnc2O[C@@H]1CN(C)Cc1ccc(Oc2ccccc2)cc1	none (no result: PAX8 inh HTS)
CC(=O)N1[C@@H]2Cn3c(ccc(C4=CCCC4)c3=O)[C@H]1[C@@H](C(=O)NC1CCCC1)[C@@H]2CO	none (no result: PAX8 inh HTS)
O=C(O)/C=C/c1ccc2ccccc2n1	none (no result: GSIS activator, MLL AF4-AF9 inh, Xi reactivation, PAX8 inh HTS, EWS-Fli block)
O=C(NC1CCCCC1)C(c1ccc2ncccc2c1)N(Cc1ccc2c(c1)OCO2)C(=O)c1ccc2c(c1)OCCO2 (centres undefined)	PGC1a acetyl inh 96.0
Cn1cc(C=C2C(=O)CC(C)(C)CC2=O)c2ccccc21	none (no result: PGC1a acetyl inh)
Cc1noc(C)c1NC(=O)N(C)C[C@H]1Oc2ncc(C#CC3CC3)cc2C(=O)N([C@H](C)CO)C[C@H]1C	none (no result: PAX8 inh HTS)
COc1cccc(-n2nc(C(N)=O)c(O)cc2=O)c1	none
N#Cc1cc2cc3c(cc2nc1SCC(=O)N1CCOCC1)OCCO3	EWS-Fli block 57 (no result: PGC1a acetyl inh)
CC(C)N(C(=O)[C@H]1C[C@H](CC(=O)NCCCN(C)C)C(=O)N2CCc3c([nH]c4cc(-c5ccco5)ccc34)[C@]12C)C(C)C	MLL AF4-AF9 inh 29
CO[C@H]1CN(C)C(=O)c2cc(NC(C)=O)ccc2OC[C@H](C)N(Cc2ccccn2)C[C@H]1C	none (no result: PAX8 inh HTS)
COCCNC(=O)CCc1c(C)nc2c(c(C)nn2-c2ccc(C)cc2)c1C	none (no result: PGC1a acetyl inh)
O=C(Nc1ccccc1F)N1[C@@H]2CNc3ccccc3[C@@H]2[C@@H]1CO	none
C[C@]1(C2CCCC2)Cc2cc(OCC(=O)O)c(Cl)c(Cl)c2C1=O	none (no result: GSIS activator)
COCCNC(=O)CCc1c(C)nc2c(c(C)nn2-c2ccc(C)c(C)c2)c1C	PGC1a acetyl inh 78
CC(C)(C)OC(=O)NCCCCCNC(=O)c1nc[nH]c1C(=O)NCc1ccc(CNC(=O)OC(C)(C)C)cc1	PAX8 inh HTS 72 (no result: GSIS activator, PGC1a acetyl inh)
Cc1cc(C(=O)Nc2cccc3c2O[C@@H](CN(C)C(=O)Nc2c(C)noc2C)[C@H](C)CN([C@@H](C)CO)C3=O)n(C)n1	none (no result: PAX8 inh HTS)
CN(C(=O)c1ccno1)c1nnc(-c2cnccn2)s1	none (no result: GSIS activator, MLL AF4-AF9 inh, Xi reactivation, EWS-Fli block)
Cc1cc[n+](CC[n+]2ccc(C)cc2)cc1	none
COc1ccc(-c2ccc(NC(=O)c3ccco3)cc2)nn1	PAX8 inh HTS inconclusive, EWS-Fli block 64 (no result: PGC1a acetyl inh)
COc1ccc2c(c1)[nH]c1c(=O)n(/N=C/c3ccc(OC)c(CN4CCCC4)c3)cnc12	none
COc1ccc(C2CC(c3ccc4ccccc4c3)=NN2C(=O)CNC2CCCCC2)cc1 (centres undefined)	MLL AF4-AF9 inh 28.2 (no result: PGC1a acetyl inh)
COC(=O)C1=C(C(=O)OC)[C@]2([C@H]3CCCCN[C@@H](Cc4ccccc4)C(=O)N3Cc3ccccc3)C=C[C@H]1O2	PAX8 inh HTS 74 (no result: PGC1a acetyl inh)
Cc1ccc(C(=O)N/N=C/c2c(O)ccc3ccccc23)cn1	none (no result: GSIS activator)
COc1ccc(-c2ccc(SCC(=O)NC3CCCC3)nn2)cc1OC	GSIS activator 80 (no result: EWS-Fli block)
COc1ccc(CN(C)C[C@H]2OCCCC[C@@H](C)Oc3ccc(NC(=O)Nc4cccc5ccccc45)cc3C(=O)N([C@H](C)CO)C[C@H]2C)cc1	EWS-Fli block 72
COc1cccc(C(=O)N/N=C(/CCC(=O)O)c2ccccc2)c1	none (no result: GSIS activator, PGC1a acetyl inh)
COc1ccc(CN(Cc2cccn2C)S(=O)(=O)c2ccccc2)cc1	PGC1a acetyl inh 74
CCC(C)Nc1nc(N)c([N+](=O)[O-])c(N2CCCCCC2)n1 (centres undefined)	PAX8 inh HTS 77.5
COc1ccc(NC(=O)Nc2ccc3c(c2)CC(=O)N([C@H](C)CO)C[C@H](C)[C@@H](CN(C)Cc2ccc(C(=O)O)cc2)O3)cc1	none
CCC(=O)N[C@@H]1CC[C@H](CCn2cc(CN(C)C)nn2)O[C@H]1CO	none
O=S(=O)(N[C@@H]1CC[C@H](CCNS(=O)(=O)c2ccccc2Cl)O[C@@H]1CO)c1ccccc1	none
C[C@@H]1CN([C@@H](C)CO)C(=O)c2cc(NC(=O)Nc3ccc4c(c3)OCO4)ccc2O[C@@H](C)CCCCO[C@H]1CN(C)Cc1ccc(C(F)(F)F)cc1	PAX8 inh HTS 61
CCSc1ccc(C(=O)Nc2cccc(C)n2)cc1[N+](=O)[O-]	GSIS activator 59 (no result: MLL AF4-AF9 inh, PGC1a acetyl inh, EWS-Fli block)
